Experimental data: ChEMBL document CHEMBL1149174, “Synthesis and structure-activity relationship of acrylamides as KCNQ2 potassium channel openers” (J Med Chem, 2004)

Each molecule was assayed against Potassium voltage-gated channel subfamily KQT member 2 (Mus musculus) (UniProt Q9Z351) (assay: Ability to open cloned mKCNQ2 channel expressed in Xenopus laevis oocytes at 10 uM expressed as percent of compound-free control current at -40 mV). Details: Oocyte.
Sequence of Potassium voltage-gated channel subfamily KQT member 2 (Mus musculus) (Q9Z351 whole entry): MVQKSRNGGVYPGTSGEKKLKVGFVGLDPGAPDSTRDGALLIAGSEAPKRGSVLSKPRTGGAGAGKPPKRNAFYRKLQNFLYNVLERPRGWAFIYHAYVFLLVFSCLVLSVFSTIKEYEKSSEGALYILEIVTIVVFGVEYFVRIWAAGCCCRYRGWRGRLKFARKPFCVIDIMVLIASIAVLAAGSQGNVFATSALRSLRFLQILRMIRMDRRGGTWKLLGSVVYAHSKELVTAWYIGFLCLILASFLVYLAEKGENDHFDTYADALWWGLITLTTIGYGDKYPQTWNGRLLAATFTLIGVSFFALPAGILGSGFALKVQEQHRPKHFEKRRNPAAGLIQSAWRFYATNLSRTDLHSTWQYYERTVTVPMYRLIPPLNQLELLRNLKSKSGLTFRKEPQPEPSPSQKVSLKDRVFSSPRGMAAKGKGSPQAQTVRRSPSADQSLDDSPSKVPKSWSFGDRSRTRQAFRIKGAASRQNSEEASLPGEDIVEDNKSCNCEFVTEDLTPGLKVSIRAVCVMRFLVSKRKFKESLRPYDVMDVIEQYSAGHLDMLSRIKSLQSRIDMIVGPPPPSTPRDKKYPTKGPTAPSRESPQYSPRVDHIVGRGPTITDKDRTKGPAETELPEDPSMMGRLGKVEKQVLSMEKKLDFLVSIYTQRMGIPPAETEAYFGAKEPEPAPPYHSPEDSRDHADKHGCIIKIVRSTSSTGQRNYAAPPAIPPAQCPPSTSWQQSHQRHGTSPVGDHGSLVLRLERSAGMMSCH
Assay type: functional, cell-based
In short: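 Two-electrode voltage clamp of Xenopus laevis oocytes injected with ~50 nL mKCNQ2 cRNA, kept at 17 °C in ND96 (mM: NaCl 90, KCl 1.0, CaCl2 1.0, MgCl2 1.0, HEPES 5.0, pH 7.5) with 5% horse serum and penicillin/streptomycin. Holding potential -90 mV, 10 mV steps from -80 to +40 mV. Current at -40 mV with 10 μM compound taken as % of compound-free control; mean ± SEM of ≥5 oocytes.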
Molecule CC1CN(c2cccc([C@H](C)NC(=O)/C=C/c3ccccc3)c2)CC(C)O1 (stereo partly specified) has a KCNQ2 current at -40 mV as percent of compound-free control of 138%.
COc1cccc(/C=C/C(=O)N[C@@H](C)c2cccc(N3CCOCC3)c2)c1 gave a KCNQ2 current at -40 mV as percent of compound-free control of 132%.
C[C@H](NC(=O)/C=C/c1ccccc1F)c1cccc(N2CCN(C)CC2)c1 showed a KCNQ2 current at -40 mV as percent of compound-free control of 107%.
COc1ccc(N2CCOCC2)cc1[C@H](C)NC(=O)/C=C/c1ccccc1 gave a KCNQ2 current at -40 mV as percent of compound-free control of 98%.
For C[C@H](NC(=O)/C=C/c1ccccc1)c1cccc(N2CCOCC2)c1, the KCNQ2 current at -40 mV as percent of compound-free control was 163%.
For CC1CN(c2cccc([C@H](C)NC(=O)/C=C/c3ccccc3F)c2)CC(C)O1 (stereo partly specified), the KCNQ2 current at -40 mV as percent of compound-free control was 135%.
O=C(/C=C/c1ccccc1)NCc1cccc(N2CCOCC2)c1 gave a KCNQ2 current at -40 mV as percent of compound-free control of 110%.
Molecule COc1ccc(/C=C/C(=O)N[C@@H](C)c2cccc(N3CCOCC3)c2)cc1 has a KCNQ2 current at -40 mV as percent of compound-free control of 140%.
C[C@H](NC(=O)/C=C/c1ccc(F)cc1F)c1cccc(N2CCOCC2)c1 showed a KCNQ2 current at -40 mV as percent of compound-free control of 124%.
For C[C@H](NC(=O)/C=C/c1ccccc1)c1cccc(N2CCCOCC2)c1, the KCNQ2 current at -40 mV as percent of compound-free control was 110%.
With COc1ccc([C@H](C)NC(=O)/C=C/c2ccccc2)cc1N1CCOCC1 the KCNQ2 current at -40 mV as percent of compound-free control was 96%.
For C[C@@H](c1cccc(N2CCOCC2)c1)N(C)C(=O)/C=C/c1ccccc1, the KCNQ2 current at -40 mV as percent of compound-free control was 72%.
In the case of C[C@H](NC(=O)CCc1ccccc1)c1cccc(N2CCOCC2)c1, the KCNQ2 current at -40 mV as percent of compound-free control is reported as 105%.
Work on C[C@H](NC(=O)/C=C/c1ccccc1)c1cccc(N2CC3CC2CO3)c1 (stereo partly specified) yielded a KCNQ2 current at -40 mV as percent of compound-free control of 104%.
With CC1=C(C(=O)N[C@@H](C)c2cccc(N3CCOCC3)c2)Cc2ccccc21 the KCNQ2 current at -40 mV as percent of compound-free control was 101%.
C[C@H](NC(=O)/C=C/c1cc(F)ccc1F)c1cccc(N2CCOCC2)c1 showed a KCNQ2 current at -40 mV as percent of compound-free control of 102%.
C[C@H](NC(=O)/C=C/c1cccc(F)c1)c1cccc(N2CCOCC2)c1 was tested, and the KCNQ2 current at -40 mV as percent of compound-free control was 127%.
C[C@H](NC(=O)/C=C/c1ccc(F)cc1)c1cccc(N2CCOCC2)c1 showed a KCNQ2 current at -40 mV as percent of compound-free control of 88%.
C[C@H](NC(=O)/C=C/c1ccccc1)c1cccc(N(C)C)c1 showed a KCNQ2 current at -40 mV as percent of compound-free control of 110%.
With C[C@H](NC(=O)/C=C/c1ccc(F)cc1)c1ccc(F)c(N2CCOCC2)c1 the KCNQ2 current at -40 mV as percent of compound-free control was 142%.
C[C@@H](NC(=O)/C=C/c1ccccc1)c1cccc(N2CCOCC2)c1 showed a KCNQ2 current at -40 mV as percent of compound-free control of 96%.
C[C@H](NC(=O)/C=C/c1ccccc1)c1ccc(F)c(N2CCOCC2)c1 showed a KCNQ2 current at -40 mV as percent of compound-free control of 129%.
Work on C[C@H](NC/C=C/c1ccccc1)c1cccc(N2CCOCC2)c1 yielded a KCNQ2 current at -40 mV as percent of compound-free control of 98%.
C[C@H](NC(=O)/C=C/c1ccccc1F)c1cccc(N2CCOCC2)c1 showed a KCNQ2 current at -40 mV as percent of compound-free control of 121%.
With CC1CN(c2cccc([C@H](C)NC(=O)/C=C/c3ccc(F)cc3)c2)CC(C)O1 (stereo partly specified) the KCNQ2 current at -40 mV as percent of compound-free control was 133%.
With COc1ccccc1/C=C/C(=O)N[C@@H](C)c1cccc(N2CCOCC2)c1 the KCNQ2 current at -40 mV as percent of compound-free control was 99%.
